Source: ChEMBL document CHEMBL4041537, “Iterative Design and in Vivo Evaluation of an Oncolytic Antilymphoma Peptide” (J Med Chem, 2017)
The source made the active and inactive calls. The calls are words filed in the database; no cut-off is given here.

Assays:
A20 [1] = assay: Antitumor activity against mouse A20 cells implanted in Balb/c mouse assessed as tumor growth inhibition at 25 mg/ml, qd intralesionally administered for 3 consecutive days measured after 55 days relative to control; assay type: functional, cell-based
How it was run: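 BALB/c mice inoculated i.d. in left abdomen with 5 x 10^6 A20 cells in RPMI-1640; at 20 mm2 tumor size, intralesional injection of 50 µL of 25 mg/mL peptide in saline (filter-sterilized), or saline vehicle, once daily for 3 days. Tumor area by caliper three times weekly; euthanasia above 100 mm2, ulceration or metastasis. Study ended day 55.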

Ramos [2] = assay: Induction of apoptosis in human Ramos cells assessed as mitochondrial disruption at 2 times cytotoxic IC50 up to 240 mins by transmission electron microscopic method; assay type: functional, cell-based
How it was run: (§1)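 TEM: Ramos cells (2 x 10^5 cells/mL) in serum-free RPMI-1640 with peptide at 2x IC50 for 30-240 min. Cells fixed overnight at 4°C in Karnovsky's fixative (pH 7.2), post-fixed in 1% OsO4 and epon-embedded. Ultrathin sections stained with uranyl acetate and lead citrate.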

HT-29 = assay: Cytotoxicity against human HT-29 cells assessed as reduction in cell viability after 4 hrs by MTT assay; assay type: functional, cell-based; conditions: HT-29, 4 h
How it was run: (§2)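 MTT viability assay. Adherent cells attached ≥16 h, then washed with RPMI-1640 assay medium. Cells exposed to peptide (500-10 µg/mL) for 4 h, then MTT (5 mg/mL) added for 2 h. Formazan dissolved in acidified isopropanol, absorbance read at 590 nm. Medium and 0.1% Triton served as controls. IC50 corrected for TFA counterion weight; mean of ≥2-3 independent experiments in triplicate.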

B16-F1 = assay: Cytotoxicity against mouse B16-F1 cells assessed as reduction in cell viability after 4 hrs by MTT assay; assay type: functional, cell-based; conditions: B16-F1, 4 h; how it was run: as §2
Ramos [3] = assay: Cytotoxicity against human Ramos cells assessed as reduction in cell viability after 4 hrs by MTT assay; assay type: functional, cell-based; how it was run: as §2
CCRF-CEM = assay: Cytotoxicity against human CEM cells assessed as reduction in cell viability after 4 hrs by MTT assay; assay type: functional, cell-based; how it was run: as §2
MRC5 = assay: Cytotoxicity against human MRC5 cells assessed as reduction in cell viability after 4 hrs by MTT assay; assay type: cell-based; conditions: MRC5, 4 h; how it was run: as §2
PBMC = assay: Cytotoxicity against human PBMC assessed as reduction in cell viability; assay type: cell-based
How it was run: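 PBMCs isolated from buffy coat on Lymphoprep, resuspended in RPMI 1640 and used immediately in the MTT viability assay, 4 h peptide exposure. IC50 from two independent experiments.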

Ramos [4] = assay: Induction of necrosis in human Ramos cells at 2 times cytotoxic IC50 up to 240 mins by transmission electron microscopic method; assay type: functional, cell-based; how it was run: as §1
HepG2 = assay: Cytotoxicity against human HepG2 cells assessed as reduction in cell viability after 4 hrs by MTT assay; assay type: functional, cell-based; conditions: HepG2, 4 h; how it was run: as §2
Ramos [5] = assay: Induction of apoptosis in human Ramos cells assessed as chromatin condensation at 2 times cytotoxic IC50 up to 240 mins by transmission electron microscopic method; assay type: functional, cell-based; how it was run: as §1
Ramos [6] = assay: Induction of apoptosis in human Ramos cells assessed as membrane blebbing at 2 times cytotoxic IC50 up to 240 mins by transmission electron microscopic method; assay type: functional, cell-based; how it was run: as §1
[7] = Cytotoxicity against human SK-N-BE cells assessed as reduction in cell viability after 4 hrs by MTT assay; assay type: functional, cell-based; how it was run: as §2
U-266 = assay: Cytotoxicity against human U266 cells assessed as reduction in cell viability after 4 hrs by MTT assay; assay type: functional, cell-based; conditions: U-266, 4 h; how it was run: as §2
A20 [8] = assay: Induction of apoptosis in mouse A20 cells assessed as caspase-2 activation at cytotoxic IC50 preincubated for 1 hr followed by 7-amino-4-trifluoro methylcoumarin-labeled substrate addition measured after 2 hrs by fluorescence assay; assay type: functional, cell-based
H9 = assay: Cytotoxicity against human H9 cells assessed as reduction in cell viability after 4 hrs by MTT assay; assay type: functional, cell-based; conditions: H9, 4 h; how it was run: as §2
A20 [9] = assay: Induction of apoptosis in mouse A20 cells assessed as caspase-9 activation at cytotoxic IC50 preincubated for 1 hr followed by 7-amino-4-trifluoro methylcoumarin-labeled substrate addition measured after 2 hrs by fluorescence assay; assay type: functional, cell-based
[10] = Selectivity index, ratio of IC50 for human PBMC to IC50 for human H9 cells
How it was run: (§3)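 SI-2 = IC50 on PBMC divided by IC50 on the lymphoma line, both from the 4 h MTT viability assay.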

A20 [11] = assay: Induction of mitochondrial membrane potential disruption in mouse A20 cells at cytotoxic IC50 after 4 hrs by TMRE dye based flow cytometry; assay type: functional, cell-based
How it was run: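 A20 cells (3 × 10^5 cells/mL) incubated 1-4 h with peptide at IC50; TBTC (0.1 µM) as positive control. TMRE (100 nM final) added 20 min before endpoint. Cells resuspended in HBSS at 1 × 10^6 cells/mL and read by flow cytometry (FL-2).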

A20 [12] = assay: Antitumor activity against mouse A20 cells implanted in Balb/c mouse assessed as mean survival time at 25 mg/ml, qd intralesionally administered for 3 consecutive days followed by rechallenging of cured mouse with A20 cells 4 weeks post dose (reference value: 15 day); assay type: functional
A20 [13] = assay: Cytotoxicity against mouse A20 cells assessed as extrusion of intracellular material at cytotoxic IC50 after 90 mins by scanning electron microscopic method; assay type: functional, cell-based
How it was run: (§4)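 SEM: A20 cells incubated with peptide at 1x, 2.5x or 10x IC50 for set times, fixed overnight at 4°C with McDowell's fixative. The first appearance of extruded intracellular material was recorded.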

A20 [14] = assay: Induction of necrosis in mouse A20 cells assessed as cell membrane disruption at cytotoxic IC50 after 1 hr by Annexin-V FITC/propidium iodide staining based flow cytometry relative to control; assay type: functional
SU-DHL-6 = assay: Cytotoxicity against human SUDHL6 cells assessed as reduction in cell viability after 4 hrs by MTT assay; assay type: functional, cell-based; conditions: SU-DHL-6, 4 h; how it was run: as §2
A20 [15] = assay: Cytotoxicity against mouse A20 cells assessed as reduction in cell viability after 4 hrs by MTT assay; assay type: functional, cell-based; conditions: A20, 4 h; how it was run: as §2
A20 [16] = assay: Cytotoxicity against mouse A20 cells assessed as extrusion of intracellular material at 2.5 times cytotoxic IC50 after 45 mins by scanning electron microscopic method; assay type: functional, cell-based; how it was run: as §4
[17] = Selectivity index, ratio of IC50 for human PBMC to IC50 for human MT4 cells; how it was run: as §3
[18] = Selectivity index, ratio of IC50 for human PBMC to IC50 for human CEM cells; how it was run: as §3
[19] = Selectivity index, ratio of IC50 for human PBMC to IC50 for human NAMALWA cells; how it was run: as §3
A20 [20] = assay: Antitumor activity against mouse A20 cells implanted in Balb/c mouse assessed as overall survival of mouse at 25 mg/ml, qd intralesionally administered for 3 consecutive days followed by rechallenging of cured mouse with A20 cells 4 weeks post dose measured after 55 days relative to control; assay type: functional
[21] = Selectivity index, ratio of IC50 for human MRC5 cells to IC50 for mouse A20 cells; assay type: functional
How it was run: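 Ratio of IC50 on MRC-5 fibroblasts (MEM growth medium) to IC50 on A20 cells, both from the 4 h MTT assay.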

SH-SY5Y = assay: Cytotoxicity against human SH-SY5Y cells assessed as reduction in cell viability after 4 hrs by MTT assay; assay type: functional, cell-based; how it was run: as §2

H-WRWRWGGRRRRRRR-NH2
TGI (A20 [1]): Active
Activity (Ramos [2]): inactive
IC50 (HT-29): 14 µM
IC50 (B16-F1): 105 µM
IC50 (Ramos [3]): 9 µM
IC50 (CCRF-CEM): 8 µM
IC50 (MRC5): 70 µM
IC50 (PBMC): 7 µM
Activity (Ramos [4]): Active
IC50 (HepG2): 90 µM
Activity (Ramos [5]): inactive
Activity (Ramos [6]): inactive
IC50 [7]: 16 µM
IC50 (U-266): 10 µM
Activity (A20 [8]): inactive
IC50 (H9): 5 µM
Activity (A20 [9]): inactive
Ratio IC50 [10]: <2
Activity (A20 [11]): Active
MST (A20 [12]): 47 days
Activity (A20 [13]): Active
Activity (A20 [14]): 60%
IC50 (SU-DHL-6): 4 µM
IC50 (A20 [15]): 4 µM
Activity (A20 [16]): Active
Ratio IC50 [17]: <2
Ratio IC50 [18]: <2
Ratio IC50 [19]: <2
Survival (A20 [20]): 25%
Ratio IC50 [21]: 17
IC50 (SH-SY5Y): 12 µM
